Screening results as filed in PubChem.
This is a sample that favours compounds with a hit; in the whole collection about 3% have one here.
MEKK2 WT-MEK5 = raises or lowers MEK5 binding to wildtype human MEKK2 PB1 domain | Q9Y2U5 | bead flow cytometry, Alexa488-MEK5 binding to MEKK2 WT; actives lie on both sides | binding response (% of control), % at 10 µM | actives 1.1% (n = 290,000) | AID 1531; in the data active = binding response below about 67% or above about 130%
Apaf1 inhib = human Apaf-1 inhibition; O14727; reconstituted apoptosome caspase-3 activity, DEVD-Rh110 fluorescence; inhibition, % at 20 µM; actives 0.71% (n = 330,000); AID 489030; active = inhibition of at least 40% at 20 µM
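Material: reconstituted apoptosome with Apaf-1, cytochrome c, caspase-9, procaspase-3, dATP. Technique: Rh110 fluorescence intensity. Buffer or medium: pH 7.5 Hepes buffer with CHAPS, BSA, DTT. Times: 30 min plus 50 min, RT.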
UCH37 inh = blocks the human deubiquitinase UCH37. purified proteasome/UCH37, Ub-AMC cleavage fluorescence. inhibition, % (no concentration beside the values). Q9Y5K5. actives 0.33% (n = 330,000);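 active = mean inhibition over replicate wells above about 20%, limit read from the data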
Target sequence (Q9Y5K5 whole entry, looked up): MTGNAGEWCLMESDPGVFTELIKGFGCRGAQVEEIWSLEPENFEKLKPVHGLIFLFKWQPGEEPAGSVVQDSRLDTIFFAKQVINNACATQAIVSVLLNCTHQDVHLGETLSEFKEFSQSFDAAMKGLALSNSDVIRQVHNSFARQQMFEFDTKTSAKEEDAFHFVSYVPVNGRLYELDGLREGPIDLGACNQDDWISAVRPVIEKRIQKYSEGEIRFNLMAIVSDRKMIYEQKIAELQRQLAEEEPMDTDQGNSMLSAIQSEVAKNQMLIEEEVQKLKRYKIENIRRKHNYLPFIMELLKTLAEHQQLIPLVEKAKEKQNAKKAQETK
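Assay system: Proteasome-bound UCH37. Buffer or medium: pH 7.4 Tris-HCl (50 mM) with ovalbumin, ATP-MgCl2, DTT. Incubation: 30 min preincubation with enzyme, 25 min cleavage at room temperature. Measured by: fluorescence, ex 355 nm, em 460 nm. Read-out basis: percent inhibition. Control set: wells without proteasome as full block, compound-free enzyme plus substrate as uninhibited.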
MEKK2 mut-MEK5 = signal of MEK5 binding to mutant human MEKK2 PB1 domain. actives 0.35% (n = 290,000). percent response, % at 10 µM. bead flow cytometry, Alexa488-MEK5 binding to MEKK2 mutant; in the data active = percent response above about 24%, passing the limit was not always enough
MEKK3 PB1 HTS = raises or lowers MEK5 binding to the human MEKK3 PB1 domain; bead-based flow cytometry, Alexa488-MEK5 binding to MEKK3; actives lie on both sides; 0 = blocked by unlabeled MEK5, 100 = vehicle; binding response (% of control), % at 10 µM; actives 1.4% (n = 290,000); AID 1529;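 active = binding response more than 3 SD above or below the average of its plate-row segment, actives on both sides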;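 note: Alexa488 bead fluorescence after subtracting the streptavidin-only scavenger bead signal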
UBC13 polyUb = blocks human UBC13 polyubiquitin chain formation; P61088; TR-FRET; inhibition, % at 20 µM; actives 0.47% (n = 330,000); AID 485273; in the data active = inhibition above about 45%, passing the limit was not always enough
Target sequence (P61088 whole entry, looked up): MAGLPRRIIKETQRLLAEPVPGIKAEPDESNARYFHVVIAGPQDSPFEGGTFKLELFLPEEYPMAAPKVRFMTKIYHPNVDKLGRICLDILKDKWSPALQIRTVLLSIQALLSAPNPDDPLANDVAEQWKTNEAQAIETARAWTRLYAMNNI
Apaf-1 inh conf2 = Apaf-1 inhibition, single-dose confirmed; reconstituted apoptosome, caspase-3 DEVD-Rh110 fluorescence; shares compounds with Apaf1 inhib; AID 504614; actives 25% (n = 1,800); inhibition, % at 20 µM;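 active = mean inhibition of at least 40% at 20 µM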
Rh110 interf inh = Rh110 signal interference in Apaf-1 inhibitor counter-screen. Rh110 fluorescence interference, quenched caspase reaction. shares compounds with Apaf1 inhib. AID 504615. activation (fluorescence interference), % at 20 µM. 1,800 tested, under 10 active;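 active = signal rise of 40% or more at 20 µM, treated as a fluorescence artifact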
Fluor interf inh = shows fluorescence interference in the Apaf-1 inhibitor assay format; fluorescence interference counterscreen, Apaf-1 assay format; IC50, µM; shares compounds with Apaf1 inhib; 460 tested, under 10 active; AID 588538; call rule not given here
A number is an active result.

What do the screens show for `CC(=O)Nc1cccc(NC(=S)Nc2cccc3ccccc23)c1`?
MEKK2 WT-MEK5: inactive; Apaf1 inhib: 96.9; UCH37 inh: inactive; MEKK2 mut-MEK5: inactive; MEKK3 PB1 HTS: inactive; UBC13 polyUb: inactive; Apaf-1 inh conf2: inactive; Rh110 interf inh: inactive

How did CCCN(CC(=O)Nc1ccccc1C)C(=O)C1CCCN(C(=O)c2ccc(Cl)cc2)C1 (stereo not given) do in these assays?
Apaf1 inhib: 48.4; UCH37 inh: inactive; UBC13 polyUb: inactive; Apaf-1 inh conf2: inactive; Rh110 interf inh: inactive

Results for Cc1c(N=C/C=C2\N(C)c3ccccc3C2(C)C)c(=O)n(-c2ccccc2)n1C ?
MEKK2 WT-MEK5: inactive; Apaf1 inhib: inactive; UCH37 inh: inactive; MEKK2 mut-MEK5: inactive; MEKK3 PB1 HTS: inactive; UBC13 polyUb: inactive

Results for CC(C(=O)NC(=O)NC1CCCCC1)N(C)CC(=O)Nc1ccc(F)c(F)c1F (stereo not given) ?
Apaf1 inhib: 46.2; UCH37 inh: inactive; UBC13 polyUb: inactive; Apaf-1 inh conf2: inactive; Rh110 interf inh: inactive

What do the screens show for `O=C(CCNC(=O)c1ccc(Br)cc1)Nc1cc(Cl)ccc1-n1cncn1`?
Apaf1 inhib: inactive; UCH37 inh: inactive; UBC13 polyUb: inactive

What do the screens show for `CCN(CC(=O)Nc1ccc(OC)cc1)C(=O)C1CCN(C(=O)c2ccc(Cl)cc2)CC1`?
Apaf1 inhib: 57.5; UCH37 inh: inactive; UBC13 polyUb: inactive; Apaf-1 inh conf2: inactive; Rh110 interf inh: inactive

What do the screens show for `Cc1ccc(C(=O)N(C)CCOc2ccccc2)cc1S(=O)(=O)N1CCCCC1`?
Apaf1 inhib: inactive; UCH37 inh: inactive; UBC13 polyUb: inactive

What do the screens show for `O=C(CN(Cc1ccco1)C(=O)c1ccc(Cl)cc1)Nc1c(Cl)cc(Cl)cc1Cl`?
MEKK2 WT-MEK5: inactive; Apaf1 inhib: inactive; UCH37 inh: inactive; MEKK2 mut-MEK5: inactive; MEKK3 PB1 HTS: inactive; UBC13 polyUb: inactive

Results for O=C(COc1ccc(S(=O)(=O)NCc2ccccc2)cc1Cl)N1CCOCC1 ?
MEKK2 WT-MEK5: inactive; Apaf1 inhib: inactive; UCH37 inh: inactive; MEKK2 mut-MEK5: inactive; MEKK3 PB1 HTS: inactive; UBC13 polyUb: inactive

Results for O=C1CSC(=S)N1N1C(=O)c2cccc([N+](=O)[O-])c2C1=O ?
MEKK2 WT-MEK5: inactive; Apaf1 inhib: inactive; MEKK2 mut-MEK5: inactive; MEKK3 PB1 HTS: inactive; UBC13 polyUb: inactive

What do the screens show for `CCCCc1cc(=O)oc2cc(OCC(=O)NCCN3CCOCC3)c(Cl)cc12`?
MEKK2 WT-MEK5: inactive; Apaf1 inhib: 61; UCH37 inh: inactive; MEKK2 mut-MEK5: inactive; MEKK3 PB1 HTS: inactive; UBC13 polyUb: inactive; Apaf-1 inh conf2: inactive; Rh110 interf inh: inactive

Results for C=CCc1cccc2cc(C(=O)Nc3ccc(F)cc3)c(=O)oc12 ?
MEKK2 WT-MEK5: inactive; Apaf1 inhib: inactive; UCH37 inh: inactive; MEKK2 mut-MEK5: inactive; MEKK3 PB1 HTS: inactive; UBC13 polyUb: inactive

How did CCCC(=O)Nc1ccc2nc(SCC(=O)N3CCCC3)sc2c1 do in these assays?
MEKK2 WT-MEK5: inactive; Apaf1 inhib: inactive; UCH37 inh: inactive; MEKK2 mut-MEK5: inactive; MEKK3 PB1 HTS: inactive; UBC13 polyUb: inactive

What do the screens show for `CCOc1cc2[nH]c(=S)n(CCC(=O)N3CCc4ccccc4C3)c(=O)c2cc1OCC`?
MEKK2 WT-MEK5: inactive; Apaf1 inhib: inactive; UCH37 inh: inactive; MEKK2 mut-MEK5: inactive; MEKK3 PB1 HTS: inactive; UBC13 polyUb: inactive

How did CCCCC1=CC2=C(c3ccco3)C(=O)C(C)(OC(=O)c3ccc(OC)cc3)C(=O)C2=CN1CCCCO (stereo not given) do in these assays?
MEKK2 WT-MEK5: inactive; Apaf1 inhib: inactive; UCH37 inh: inactive; MEKK2 mut-MEK5: inactive; MEKK3 PB1 HTS: inactive; UBC13 polyUb: inactive

Results for Cc1cc(=O)n(-c2ccc3ccccc3n2)[nH]1 ?
MEKK2 WT-MEK5: inactive; Apaf1 inhib: 86; UCH37 inh: inactive; MEKK2 mut-MEK5: inactive; MEKK3 PB1 HTS: inactive; UBC13 polyUb: inactive; Apaf-1 inh conf2: inactive; Rh110 interf inh: inactive

Results for O=C(NNc1cc(N2CCOCC2)nc(N2CCOCC2)n1)c1ccc(Cl)cc1Cl ?
MEKK2 WT-MEK5: inactive; Apaf1 inhib: 47; UCH37 inh: inactive; MEKK2 mut-MEK5: inactive; MEKK3 PB1 HTS: inactive; UBC13 polyUb: inactive; Apaf-1 inh conf2: inactive; Rh110 interf inh: inactive

Results for COC(=O)c1ccccc1-c1ccc(/C=C2\C(=O)N(c3ccccc3)N=C2c2ccccc2)o1 ?
MEKK2 WT-MEK5: inactive; Apaf1 inhib: 62.3; UCH37 inh: inactive; MEKK2 mut-MEK5: inactive; MEKK3 PB1 HTS: inactive; UBC13 polyUb: inactive; Apaf-1 inh conf2: inactive; Rh110 interf inh: inactive

How did COc1ccc(CN(C)C(=O)c2ccc(OCC(=O)Nc3cccc(C(F)(F)F)c3)c(OC)c2)c(OC)c1 do in these assays?
Apaf1 inhib: 44.9; UCH37 inh: inactive; UBC13 polyUb: inactive; Apaf-1 inh conf2: inactive; Rh110 interf inh: inactive

How did COc1ccc(NC(=O)NNc2cc(N3CCOCC3)nc(N3CCOCC3)n2)cc1 do in these assays?
MEKK2 WT-MEK5: inactive; Apaf1 inhib: 52; UCH37 inh: inactive; MEKK2 mut-MEK5: inactive; MEKK3 PB1 HTS: inactive; UBC13 polyUb: inactive; Apaf-1 inh conf2: inactive; Rh110 interf inh: inactive

Results for COc1ccc2oc(=O)c(C(=O)NCc3ccc(F)cc3)cc2c1 ?
MEKK2 WT-MEK5: inactive; Apaf1 inhib: inactive; UCH37 inh: inactive; MEKK2 mut-MEK5: inactive; MEKK3 PB1 HTS: inactive; UBC13 polyUb: inactive

Results for CC1CCN(S(=O)(=O)c2ccc3c4c2CC(=O)N4CC(C)S3)CC1 (stereo not given) ?
MEKK2 WT-MEK5: inactive; Apaf1 inhib: 94; MEKK2 mut-MEK5: inactive; MEKK3 PB1 HTS: inactive; UBC13 polyUb: inactive; Apaf-1 inh conf2: 86; Rh110 interf inh: inactive; Fluor interf inh: inactive

What do the screens show for `O=[N+]([O-])c1cc(CN2CCN(c3cccc(C(F)(F)F)c3)CC2)c2cccnc2c1O`?
MEKK2 WT-MEK5: inactive; Apaf1 inhib: 42; UCH37 inh: inactive; MEKK2 mut-MEK5: inactive; MEKK3 PB1 HTS: inactive; UBC13 polyUb: inactive; Apaf-1 inh conf2: inactive; Rh110 interf inh: inactive

Results for Cc1sc2nc(CN3CCOCC3)nc(Cl)c2c1C ?
MEKK2 WT-MEK5: inactive; Apaf1 inhib: inactive; UCH37 inh: inactive; MEKK2 mut-MEK5: inactive; MEKK3 PB1 HTS: inactive; UBC13 polyUb: inactive

Results for C#CCOc1ccccc1CNC1CCN(Cc2ccccc2)CC1 ?
MEKK2 WT-MEK5: inactive; Apaf1 inhib: inactive; UCH37 inh: inactive; MEKK2 mut-MEK5: inactive; MEKK3 PB1 HTS: inactive; UBC13 polyUb: inactive

How did CC(=O)NC1=C(N(C)C2CCS(=O)(=O)C2)C(=O)c2ccccc2C1=O (stereo not given) do in these assays?
MEKK2 WT-MEK5: inactive; Apaf1 inhib: 54; UCH37 inh: inactive; MEKK2 mut-MEK5: inactive; MEKK3 PB1 HTS: inactive; UBC13 polyUb: inactive; Apaf-1 inh conf2: 67; Rh110 interf inh: inactive; Fluor interf inh: inactive
